For assay [1], the system named is Plasmodium falciparum. Kind of assay: Antimalarial activity against Plasmodium falciparum D6 Africa in human malaria. Format: functional, organism-based. The essentials:
(§1)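 Compounds dissolved in DMSO and 70% ethanol, then diluted in RPMI 1640 with 10% human plasma and tested over 1.56–100 × 10⁻⁹ M. Parasites at 0.5% parasitemia and 1% hematocrit were exposed to compound for 24 h before ³H-hypoxanthine was added. Uptake was read by scintillation counting, and IC50 was derived by nonlinear regression of concentration-response data.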

Assay [2] relates to Plasmodium falciparum. Nature of the assay: Antimalarial activity against Plasmodium falciparum W-2 Indochina in human malaria. Format: functional, organism-based. The essentials:
as §1

≈ marks a conversion by molar mass, not a printed value. Some results are limits rather than exact numbers.

For `C[C@@H]1CC[C@H]2[C@](C)(Br)[C@@H](Nc3nccs3)O[C@@H]3O[C@@]4(C)CC[C@@H]1[C@]32OO4`, the IC50 (as a rule, the concentration needed to halve the response being measured) with Plasmodium falciparum [1] is 0.91 ng/mL (≈ 2.04 nM); in the assay with Plasmodium falciparum [2] it was 0.21 ng/mL (≈ 0.472 nM).

As to `C[C@@H]1CC[C@H]2[C@](C)(Br)[C@@H](Nc3ccccn3)O[C@@H]3O[C@@]4(C)CC[C@@H]1[C@]32OO4`, the values for the IC50 with Plasmodium falciparum [1] and in the assay with Plasmodium falciparum [2] were 7.72 ng/mL (≈ 17.6 nM) and 1.19 ng/mL (≈ 2.71 nM), respectively.

Regarding `C[C@@H]1CC[C@H]2[C@](C)(Br)[C@@H](Nc3cccc(F)c3)O[C@@H]3O[C@@]4(C)CC[C@@H]1[C@]32OO4`, the IC50 is 0.16 ng/mL (≈ 0.351 nM) in the assay with Plasmodium falciparum [1] and less than 0.16 ng/mL in the assay with Plasmodium falciparum [2].

Turning to `C[C@@H]1CC[C@H]2[C@](C)(Br)[C@@H](Nc3ncccn3)O[C@@H]3O[C@@]4(C)CC[C@@H]1[C@]32OO4`, the IC50 came out at 26 ng/mL (≈ 59 nM) in the assay on Plasmodium falciparum [1] and 5.56 ng/mL (≈ 12.6 nM) in the assay with Plasmodium falciparum [2].

On to `C[C@@H]1CC[C@H]2[C@](C)(Br)[C@@H](Nc3ccccc3)O[C@@H]3O[C@@]4(C)CC[C@@H]1[C@]32OO4`, for which the IC50 came to 3.42 ng/mL (≈ 7.8 nM) in the assay on Plasmodium falciparum [1] and 0.63 ng/mL (≈ 1.44 nM) in the assay on Plasmodium falciparum [2].

In turn, `C[C@@H]1CC[C@H]2[C@@H](C)C(=O)O[C@@H]3O[C@@]4(C)CC[C@@H]1[C@]32OO4` [ARTEMISININ] had an IC50 in the assay on Plasmodium falciparum [1] of 0.56 ng/mL (≈ 1.98 nM).

Source of the values: ChEMBL document CHEMBL1125123, “Antimalarial activity of new water-soluble dihydroartemisinin derivatives. 3. Aromatic amine analogues” (J Med Chem, 1990).
